NPR1 activator: GC-A (human) enzyme activation; activation, % at 10 µM; P16066; AID 1671463; HEK293 GC-A cells, cGMP TR-FRET, EC30 ANP; 0% at EC30 ANP, 100% saturating ANP; actives 0.14% (n = 370,000); in the data active = activation above about 40%
GalR3 antag: antagonists of human GalR3 | AID 651719 | O60755 | actives 0.44% (n = 360,000) | HEK293 GalR3-CNG cAMP membrane potential fluorescence; galR3 body fused to GalR1 C-terminus | inhibition, % at 3 µM;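 active = inhibition above the screen-wide average plus 3 SD, cut at about 13% in these data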;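 note: forskolin and galanin both at EC90 stimulate the cells; cAMP rise reported by CNG channel membrane potential dye signal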
Arr AP2 block: human beta-arrestin and AP2 interaction inhibition; inhibition, % at 10 µM; FITC-arrestin peptide / GST-AP2 beads, flow cytometry; AP2 beta2 appendage carries R879A mutation; actives 0.31% (n = 340,000); AID 504490;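 active = inhibition above a set limit, near 3 SD of compounds lacking own fluorescence, cut at about 54% in these data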
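System: GST-AP2 R879A bound to glutathione beads, E. coli-expressed. Also added: 50 nM FITC-arrestin peptide. Schedule: compound with beads 12 min RT, then probe 1 h RT. Signal: bead flow cytometry, FITC channel. Read-out basis: percent response.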
GC-B act: GC-B (human) receptor activation; actives 0.11% (n = 370,000); activation, % at 10 µM; HEK293-GC-B cells, CNP EC30, cGMP TR-FRET; 0% at EC30 CNP, 100% saturating CNP; P20594;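 active = activation at 10 µM reaching about 35% in either raw or pattern-adjusted values, limit read from the data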
Arr AP2 CP1: inhibitors of human beta-arrestin and AP2 interaction. GST-AP2 beads, FITC arrestin peptide binding, flow cytometry; GST-fused beta2-adaptin appendage, R879A mutant. shares compounds with Arr AP2 block. actives 2% (n = 1,300). AID 504908. inhibition, % at 10 µM;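 active = inhibition above a set limit, roughly 3 SD of non-fluorescent compound noise, cut at about 38% in these data; inactive = inhibition at or below that limit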;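 note: loss of bead fluorescence from 50 nM FITC arrestin peptide bound to appendage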
Target sequence (P63010 whole entry, looked up, the tested form may be a part, one chain of several): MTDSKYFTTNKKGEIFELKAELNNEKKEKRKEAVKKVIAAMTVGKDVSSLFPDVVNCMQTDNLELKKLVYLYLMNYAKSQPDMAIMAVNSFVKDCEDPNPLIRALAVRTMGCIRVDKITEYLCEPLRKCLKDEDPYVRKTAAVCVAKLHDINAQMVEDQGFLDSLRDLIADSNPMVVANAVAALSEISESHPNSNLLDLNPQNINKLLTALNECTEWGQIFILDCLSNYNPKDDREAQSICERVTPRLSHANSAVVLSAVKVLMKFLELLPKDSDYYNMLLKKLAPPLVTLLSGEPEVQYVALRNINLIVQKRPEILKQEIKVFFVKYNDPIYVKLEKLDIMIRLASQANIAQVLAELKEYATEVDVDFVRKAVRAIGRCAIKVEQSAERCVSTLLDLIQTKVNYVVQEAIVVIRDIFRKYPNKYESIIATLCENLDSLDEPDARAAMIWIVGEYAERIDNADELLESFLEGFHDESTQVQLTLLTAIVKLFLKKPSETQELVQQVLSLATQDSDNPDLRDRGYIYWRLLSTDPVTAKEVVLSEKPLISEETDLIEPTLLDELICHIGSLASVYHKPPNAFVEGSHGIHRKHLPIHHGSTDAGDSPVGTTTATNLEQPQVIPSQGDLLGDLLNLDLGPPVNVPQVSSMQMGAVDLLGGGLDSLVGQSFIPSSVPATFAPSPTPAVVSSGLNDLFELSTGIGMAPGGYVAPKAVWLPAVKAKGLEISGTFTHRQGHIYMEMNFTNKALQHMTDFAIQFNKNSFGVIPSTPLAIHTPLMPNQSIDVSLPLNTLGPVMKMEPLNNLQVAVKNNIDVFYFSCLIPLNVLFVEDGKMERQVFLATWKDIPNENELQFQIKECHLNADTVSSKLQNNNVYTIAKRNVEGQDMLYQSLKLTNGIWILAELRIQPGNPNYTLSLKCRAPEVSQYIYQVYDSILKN
GST GSH counter: GST-GSH bead binding interference, counter-screen | shares compounds with Arr AP2 block | GST-fluorescein binding to GSH beads, fluorescence | AID 588338 | inhibition, % at 10 µM | actives 2% (n = 1,300);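 active = inhibition above 50%, about 3 SD of the inhibition seen with non-fluorescent compounds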;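 note: fluorescein maleimide labelled GST captured on 4 micron glutathione beads; higher means more loss of bead fluorescence from quenching or blocked binding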
Numbers stand for hits; - = inactive; . = no result shown. Only some compounds are listed: those with a hit (about 0.94% of all), similar ones and a draw of the others.

SMILES	NPR1 activator	GalR3 antag	Arr AP2 block	GC-B act	Arr AP2 CP1	GST GSH counter
CC1CCN(C(=O)c2cc(S(=O)(=O)N3CCOCC3)ccc2N2CCCC2)CC1	-	-	-	-	-	-
CCC(C)NC(=O)C1CCC(CNS(=O)(=O)c2cccc3nsnc23)CC1 (centres undefined)	.	.	54	.	-	-
CCn1c(=O)n(CC)c2cc(N3CCCC3)c(NC(=O)c3ccccc3)cc21	-	-	-	-	-	-
Cc1cc(C(=O)CCl)c(C)n1-c1cccc([N+](=O)[O-])c1	-	-	62	-	-	-
Cc1ccc(S(=O)(=O)c2c(C)c(C)c(C)[nH]c2=O)cc1	-	-	-	-	.	.
COC(=O)N1C[C@H](OCc2cn(-c3cc(Cl)cc(Cl)c3)nn2)[C@H](OCc2cn(-c3cc(Cl)cc(Cl)c3)nn2)C[C@@H]1c1ccccc1Br	-	-	.	-	.	.
Cc1ccc(C2=C(c3ccc([N+](=O)[O-])cc3)C(=O)OC2)cc1C	-	-	54	-	-	-
C/C(=C1/SC(N2CCCC2)=NC1=O)c1ccc(Br)cc1	-	-	79	-	-	-
O=C(NCc1ccccc1Cl)C1CCCN(c2ncccn2)C1 (centres undefined)	-	.	.	-	.	.
O=C(Nc1cccc(S(=O)(=O)N2CCCCC2)c1)c1cc(=O)[nH]c2ccccc12	-	-	-	-	-	-
CCN1C(=O)N(C(C)=O)[C@H]2C[C@H](C(=O)N3CCCC3)[C@H](C)[C@H](c3ccccc3)C[C@H]21	-	-	.	-	.	.
Cc1ccc(CN2C(=O)CCC2C(=O)NCc2ccco2)cc1 (centres undefined)	-	-	92	-	-	-
C[C@@H]1CN([C@@H](C)CO)C(=O)CCCn2cc(nn2)CO[C@H]1CN(C)C(=O)NC1CCCCC1	-	-	.	-	.	.
CCCNC(=O)C(=O)Nc1ccc2c(c1)N(S(=O)(=O)c1cccs1)CCC2	-	-	-	-	.	.
Cc1ccc(S(=O)(=O)N(C)CC(=O)O/N=C(\N)c2ccccn2)cc1	-	-	97	-	-	-
CCOC(=O)C1=C(COC(=O)COc2ccc(C(C)=O)cc2)NC(=O)NC1C (centres undefined)	-	-	-	-	-	-
COc1ccc(CNC(=O)C(=O)c2cn(CC(=O)N3CCOCC3)c3ccccc23)cc1	-	-	-	-	.	.
O=C(N[C@H](C(=O)N1CCC[C@H]1C(=O)NC1CCCC1)c1ccccc1)c1ccc(Cl)c(Cl)c1	-	-	.	-	.	.
Cc1cc(NC(=O)c2cc(-c3ccc(C)s3)nc3ccccc23)no1	-	-	103	-	-	-
CCOc1ncccc1C(=O)Nc1cc(S(=O)(=O)N2CCCCC2)ccc1OC	-	-	-	-	-	-
CCCCn1c(N)c(NCC(C)C)c(=O)[nH]c1=O	-	-	57	-	-	-
N#Cc1nc(-c2ccco2)oc1NCc1ccc(F)cc1	-	-	72	-	-	-
Cc1ccc(NC(=O)c2cccnc2)cc1S(=O)(=O)N1CCOCC1	-	-	-	-	-	-
COc1ccccc1CNC(=O)COC(=O)c1c(C)nn(-c2ccccc2)c1Cl	-	-	67	-	-	-
Cc1ccc2[nH]c(O)c(N=NC(N)=S)c2c1	-	-	-	-	.	.
SMILES	NPR1 activator	GalR3 antag	Arr AP2 block	GC-B act	Arr AP2 CP1	GST GSH counter
COc1ccc(C(=O)C2CCCN(C(=O)C3=CCCC3)C2)cc1OC (centres undefined)	-	-	59.4	-	-	.
CC1CN(S(=O)(=O)c2ccc(C(=O)Nc3nc(-c4cc5ccccc5o4)cs3)cc2)CC(C)O1 (centres undefined)	-	-	107	-	-	-
O=C(Cc1c[nH]c2ccccc12)Nc1ccc(Nc2ccncc2)cc1	-	-	.	-	.	.
CCOc1ncccc1C(=O)Nc1cccc(S(=O)(=O)N2CCOCC2)c1	-	-	-	-	-	-
COc1ccc(S(=O)(=O)N2CCCCC2)cc1NC(=O)c1ccc(=O)[nH]c1	-	-	-	-	-	-
Nc1[nH]n2c(=O)c3c(nc2c1N=Nc1ccc(Cl)cc1)CCCC3	-	-	-	-	.	.
Cc1ccccc1CN1CCN(CC2CC2)CC1CCO (centres undefined)	-	-	56.9	-	-	-
COc1ccc(-c2csc(NC(=O)c3ccccc3F)n2)cc1	-	-	-	-	.	.
Cc1cccc(N/N=C(\C(N)=O)C2=NC(C)(C)Cc3ccccc32)c1	-	-	54.7	-	-	-
CSc1ccccc1C(=O)Nc1ccc(C)c(C)c1	-	-	54	-	-	-
O=S(=O)(CCc1nc2ccccc2o1)c1ccc(Cl)c(Cl)c1	-	-	91	-	-	-
CCc1ccc(O)c(N=Cc2cccc(C)c2O)c1	-	-	-	-	.	.
CC(C)CN1C(=O)C[C@@]2(C(=O)N(C)c3ccc(NC(=O)C(F)(F)F)cc32)C1c1ccccc1 (some centres undefined)	-	.	.	-	.	.
COc1ccccc1NC(=O)CC(=O)c1ccccc1	-	-	-	-	-	-
CC(C)[C@H](NC(=O)c1cccs1)C(=O)N1CCC[C@H]1C(=O)NCc1ccccc1	-	-	.	-	.	.
COc1ccc(Nc2nc(N/N=C/c3ccc(N(C)C)cc3)nc(C)c2[N+](=O)[O-])cc1	-	-	102.6	-	-	-
Cc1ccc(CN2C(=O)CCC2C(=O)NCCN2CCN(c3cccc(Cl)c3)CC2)cc1 (centres undefined)	-	-	-	-	-	-
O=C(COc1ccc(Br)cc1Cl)NC1CCCCC1	-	-	-	-	.	.
Cc1ccsc1/C=N/NC(=O)c1nnn(-c2nonc2N)c1-c1ccccc1	-	-	-	-	.	.
CCOC(=O)C1=C(COC(=O)COc2ccc(C#N)cc2)NC(=O)NC1C (centres undefined)	-	-	-	-	-	-
COC(=O)C1=C(C)N(C)C(=NCc2ccccc2)NC1c1cccc(Cl)c1 (centres undefined)	-	-	.	-	.	.
Cc1ccc2nc(SCC(=O)Nc3ccc(F)cc3)nc(=O)n2c1	-	-	-	-	.	.

Screening results deposited in PubChem BioAssay by several laboratories.
